BB579 growth dn = growth inhibitors of yeast BB579 in restrictive medium, primary screen, yeast lifespan-shortening project, S. cerevisiae; OD615, 48 h; inhibition, % at 10 µM; hit rate 0.51% among 140,000;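 active = inhibition above a set limit, 3 SD over the mean compound inhibition, cut at about 44% in these data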
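Assay system – yeast BB579 (DeaD) · Dosing – single compound dose of 10 µM, 0.25% DMSO final · Detection – OD615 turbidity measurement · Buffer or medium – CSMM-D restrictive synthetic medium containing dextrose (glucose) · Benchmarks – positive control amphotericin B 10 µg/mL · Incubation – 48 h exposure, 30 °C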
Measles CPE = compounds protecting cells from measles virus cytopathic effect, primary screen, measles RdRp inhibitor project, single point, MLSMR library, absorbance. Measles virus-infected cells, CPE protection. protection (pct of control), % at 4 µM. hit rate 1.5% among 140,000. AID 841, 2007; in the data active = protection mostly above about 24%, no sharp cut-off; inactive = mostly below about 26%
Yeast lifespan up = compounds extending yeast replicative lifespan, primary screen, S. cerevisiae, OD615. AID 775, 2007. S. cerevisiae growth with nicotinamide; deaD strain in restrictive glucose medium. hit rate 0.68% among 130,000. inhibition of the nicotinamide effect, % at 10 µM;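 active = inhibition above a set limit, placed 3 SD over the median of all compounds, cut at about 26% in these data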;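 note: 0% = nicotinamide-treated wells and 100% = cells grown without nicotinamide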
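Test system: DeaD-strain S. cerevisiae / Buffer or medium: restrictive glucose medium / Also added: nicotinamide 1.5 mM / Doses: one concentration, 10 µM, DMSO 0.25% / Schedule: 48 h at 30 °C / Signal: OD615 measurement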
RAM network inh = inhibitors of the yeast RAM network, primary screen, dse1pr::URA3 reporter, 5-FOA selection. S. cerevisiae dse1pr::URA3 reporter, 5-FOA growth OD615, 2 d; analog-sensitive cbk1-as2 kinase mutant strain. inhibition, % at 50 µM. hit rate 1.8% among 190,000;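 active = inhibition above a set limit, 3 SD over mean compound inhibition, cut at about 8.4% in these data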;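 note: 0% = DMSO-only wells with no growth and 100% = 10 µM 1-NA-PP1 full growth; inhibition rescues growth on 5-FOA so higher OD means more RAM inhibition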
* = called active by the depositor; . = no result given. Compounds with a hit are over-represented: about 3.6% of the library has one in this group of screens.

SMILES	BB579 growth dn	Measles CPE	Yeast lifespan up	RAM network inh
O=C(NCCc1nnc2ccc(NCc3cccnc3)nn12)c1ccccc1F	.	.	.	1
O=C(CN1CCCCC1)Nc1ccc(F)c(Cl)c1	4	56*	-2	2
Cc1nc(SCC(=O)Nc2ccccc2)c2oc3ccccc3c2n1	-9	7	-20	0
CC(C)C[C@H](NC(=O)c1nc[nH]c1C(=O)N1CCN(C(=O)OC(C)(C)C)CC1)C(=O)OC(C)(C)C	.	.	.	2
NS(=O)(=O)c1ccc(CCNC(=O)Nc2ccc(Cl)c(Cl)c2)cc1	-58	32	-7	11*
Cc1ccc(CSCCNS(=O)(=O)c2ccccc2)cc1	-15	10	0	1
CCOc1ccc(NC(=O)CSCc2cnn(-c3ccccc3)c2-n2cccc2)cc1	-60	14	1	10*
O=C(O)c1ccccc1-c1nc2ccccc2[nH]1	.	.	.	-1
CCOC(=O)/C(=N\Nc1ccc(OC)cc1)c1csc(Nc2ccccc2)n1	-15	25	-4	11*
Cc1ccc(S(=O)(=O)NCCSCc2ccccc2)cc1	-37	30	1	1
COc1ccc2c(COC(=O)c3n[nH]c4ccccc34)cc(=O)oc2c1	-30	13	-8	4
O=Cc1c(Cl)nc2ccccn12	.	.	.	4
CCOc1cc(C(=O)NCC(C)CN(C)C)cc(OCC)c1OCC (configuration not stated)	-8	13	-7	0
Nc1nc(SCC(=O)NCc2ccc3c(c2)OCO3)n[nH]1	.	.	.	0
N#Cc1nc(-c2ccco2)oc1N1CCN(c2ccccc2)CC1	-9	18	-12	6
Cc1cc(NS(=O)(=O)c2ccc(CC(C)C)cc2)no1	-39	9	50*	0
CCC(=O)NNc1nc2c(Cl)cccc2s1	.	.	.	2
FC(F)(F)c1cccc(CNc2ncccc2-c2nc3cc(Cl)ccc3o2)c1	-31	10	-1	8.5*
Cc1cccc(OCC(=O)N/N=C\c2cn(C)c3ccccc23)c1	.	.	.	2
C=CCN1C(=O)/C(=C2/Sc3ccccc3N2C)SC1=Nc1ccccc1C	-38	51*	-10	6
Cc1cc(C)cc(Nc2c(F)c(F)c(F)c(F)c2C(=O)O)c1	.	.	.	1
COc1cc(NC(=O)c2ccc([N+](=O)[O-])cc2)c(OC)cc1NC(=O)CC(C)C	.	.	.	4
Cc1ccccc1Nc1nc(CSc2nnnn2-c2ccccc2)cs1	-55	10	-17	2
CCCn1c2c(c(O)c(C(=O)NC)c1=O)CCCC2	-43	4	-17	0
O=C(CNc1ccc2ccccc2c1)N/N=C/c1ccc(C(=O)O)cc1	.	.	.	5
SMILES	BB579 growth dn	Measles CPE	Yeast lifespan up	RAM network inh
Cc1cccc(NC(NC(=O)c2ccccn2)C(Cl)(Cl)Cl)c1 (configuration not stated)	-15	39*	7	0
O=C(O)c1ccc(N2Cc3ccccc3C2)cc1O	-24	71*	-15	3
Cc1cc(C=C2C(=O)c3ccccc3C2=O)c(C)n1-c1cccc(C(=O)O)c1	.	.	.	8.8*
COCCn1c(N)c(C(=O)NCc2cccs2)c2nc3ccccc3nc21	-34	21	-27	-1
Cc1cc(S(=O)(=O)N2CCCC(C(=O)Nc3ccc(C(=O)O)cc3)C2)ccc1Cl (configuration not stated)	.	.	.	7
COC(=O)C1=C(NC(=O)CCCCl)CCS1	-22	50*	-6	-1
COC(=O)CNC(=O)c1c(-c2c(Cl)cccc2Cl)noc1C	-4	41*	-18	4
CCCCCCc1ccc(-c2ncc(N)cn2)cc1	97*	8	-31	1
C=CCn1c(NS(=O)(=O)c2ccccc2)c(S(=O)(=O)c2ccc(C)cc2)c2nc3ccccc3nc21	-19	37	14	11*
O=C(CCC(=O)OCC(=O)c1ccc(Cl)cc1Cl)Nc1cccc2cccnc12	-54	4	-19	4
O=C(O)c1cc(-c2ccc(/C=C3/SC(=S)N(Cc4ccccc4)C3=O)o2)ccc1Cl	.	.	.	9.4*
CCOC(=O)c1c(-c2ccc(F)cc2)csc1NC(=O)c1c(-c2ccccc2)noc1C	-28	67*	6	8
CC(C)c1nnc(SCC(=O)N2CCc3ccccc32)n1C	-42	29*	.	1
N#CCC(CNc1ncc(C(F)(F)F)cc1Cl)OC(=O)c1ccc(Cl)cc1Cl (configuration not stated)	-41	4	-22	9.6*
Cc1cc(C)nc(N/N=C/C2=C(N3CCOCC3)C(=C\c3ccc(Cl)cc3)/CC2)n1	52*	9	-2	1
CC(C)C(=O)NC(c1ccccc1)c1cc([N+](=O)[O-])c2cccnc2c1O (configuration not stated)	74*	7	-4	4
CCCn1c(SCC(=O)N2CCCC2)nc2c1c(=O)n(C)c(=O)n2C	-24	3	-12	0
Oc1c(Br)cc(Br)cc1C=Nc1ccc2c(c1)OCCO2	.	.	.	-2
COc1ccc(CCCC(=O)NCc2ccccc2)cc1C	-31	5	-1	2
CCOC(=O)C1CCN(C(c2cccnc2)c2c(NC(=O)c3ccco3)sc(C)c2C)CC1 (configuration not stated)	-30	67*	23	-1
O=S(=O)(Cc1ccccc1)NCc1cccnc1	45*	3	-18	0
Nc1ccc(N2CCN(C(=O)c3ccco3)CC2)cc1	-20	60*	-11	-1
COc1cc(OC)nc(Oc2ccccc2C(=O)Oc2ccc(C)cc2)n1	-105	18	1	9.5*
COc1ccc(/C=N/NC(=O)CCSc2nc3ccccc3s2)cc1	-23	8	-4	0
CC(C)Oc1ccc(C(CC(=O)NCc2ccco2)c2ccccc2)cc1 (configuration not stated)	1	24*	-7	4
CCCCCc1c(C)nc(N2CCc3ccccc32)[nH]c1=O	-46	7	4	9.9*
COc1cccc(CNS(=O)(=O)c2ccc(S(=O)(=O)N3CCCC3)cc2)c1	.	.	.	3
CC1CC(C)CN(C(=O)C2CCCN(S(=O)(=O)c3cccc4nonc34)C2)C1 (configuration not stated)	-34	53*	-15	3
CCOC(=O)c1cnc(SC)nc1Oc1cccc(NS(=O)(=O)c2ccc(F)cc2)c1	-33	5	2	9.8*
